The values that follow come from ChEMBL document CHEMBL4251758, “Small Molecule Inhibition of MicroRNA miR-21 Rescues Chemosensitivity of Renal-Cell Carcinoma to Topotecan” (J Med Chem, 2018).

Assay [1] has as its system microRNA 21. The assay can be described thus: Inhibition of miR-21 RNA in human HeLa cells harboring miR-21 binding sequence in 3'-UTR of firefly luciferase gene assessed as increase in luciferase expression incubated for 48 hrs by Bright-Glo luciferase reporter gene assay relative to control. The assay is classed as cell-based. The essentials:
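HeLa-miR21-Luc stable line (miR-21 site in the firefly luciferase 3′-UTR), 1000 cells per well. Compound or DMSO (0.1% final) added after overnight attachment, in triplicate, for 48 h. Bright-Glo luminescence was normalized to XTT viability (450 nm) and expressed as fold change relative to DMSO. At least three independent experiments.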

In assay [2] the test system is microRNA 21. The assay can be described thus: Inhibition of miR-21 RNA (unknown origin) transfected in human HeLa cells at 0.1 to 1000 nM after 48 hrs by Bright-Glo luciferase reporter gene assay. The assay is classed as cell-based. Background: In a reporter assay the amount or activity of a reporter protein is the signal.
Assay [3] has as its system A498. Kind of assay: Induction of apoptosis in human A498 cells assessed as increase in caspase-3/7 activity at 1 uM after 24 hrs by Caspase-Glo 3/7 assay relative to control. The assay is classed as functional.
Assay [4] concerns A498. Kind of assay: Inhibition of colony formation of human A498 cells after 2 weeks by crystal violet staining-based microscopic analysis. The assay is classed as functional, cell-based. The settings on record: A498, 336 h. The essentials: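 A498 cells, 10,000 per well, seeded in 0.45% low-melt agarose in DMEM over a 0.7% agarose base layer, containing increasing compound concentrations or DMSO (0.1% final), in triplicate. For combinations, the inhibitor was held at 10 μM. After 2 weeks, colonies were stained with 0.1% crystal violet and imaged by z-stack microscopy. Colony counts were normalized to DMSO; IC50 from sigmoidal fit.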

The nature of assay [5]: Stabilization of pre-miR-21 RNA (unknown origin) assessed as increase in melting temperature at 10 uM by UV-spectrophotometric analysis. The essentials:
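Melting-curve analysis of precursor miR-21 RNA run with test compound, with DMSO as the reference condition and tobramycin (10 μM) as a positive control for RNA binding and stabilisation. Read-out is the shift in melting temperature of pre-miR-21 relative to the DMSO sample.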

Molecules are shown by their SMILES. Activity calls are given as the source filed them. The rule behind the calls is not given here.

As to `Nc1c(-c2nc(-c3cccs3)no2)nnn1-c1cccc(F)c1`, the fold change (FC) in assay [1] is 1.93.

`Nc1c(-c2nc(-c3cccs3)no2)nnn1-c1cccc(OC(F)(F)F)c1`: the fold change (FC) in assay [1] came to 1.4.

As to `Nc1c(-c2nc(-c3cccs3)no2)nnn1-c1cccc(C(F)(F)F)c1`, in assay [1], the fold change (FC) stood at 1.08.

Turning to `COc1cc(OC)cc(-n2nnc(-c3nc(-c4cccs4)no3)c2N)c1`, the fold change (FC) in assay [1] came out at 2.3.

On to `CC(=O)c1cccc(-n2nnc(-c3nc(-c4cccs4)no3)c2N)c1`, for which, in assay [1], the fold change (FC) is 2.46.

Consider `Fc1cccc(-n2cc(-c3nc(-c4cccs4)no3)nn2)c1`, for which, in assay [1], the fold change (FC) amounted to 1.7.

Turning to `C/C(=N\O)c1cccc(-n2nnc(-c3nc(-c4cccs4)no3)c2N)c1`, the fold change (FC) in assay [1] was determined as 4.54.

For `Nc1c(-c2nc(-c3cccs3)no2)nnn1-c1ccc(CO)cc1`, in assay [1], the fold change (FC) was 2.14.

With `CC[C@@]1(O)C(=O)OCc2c1cc1n(c2=O)Cc2cc3c(CN(C)C)c(O)ccc3nc2-1` [TOPOTECAN], in assay [2], the inhibition entry is “inactive”. Also, the “fold change (FC)” value in assay [3] is on record as 3. Also, the IC50 in assay [4] is 2000 nM.

For the compound `Nc1c(-c2nc(-c3cccs3)no2)nnn1-c1cccc(O)c1`, the fold change (FC) in assay [1] was found to be 2.19.

In the case of `CC(C)c1cccc(-n2nnc(-c3nc(-c4cccs4)no3)c2N)c1`, the fold change (FC) in assay [1] amounted to 1.82.

Take `COc1cccc(-n2nnc(-c3nc(-c4ccccn4)no3)c2N)c1`: the fold change (FC) in assay [1] stood at 2.23.

Regarding `Nc1c(-c2nc(-c3cccs3)no2)nnn1-c1ccccc1`, in assay [1], the fold change (FC) amounted to 1.01.

For `CCc1cccc(-n2nnc(-c3nc(-c4cccs4)no3)c2N)c1`, the fold change (FC) in assay [1] worked out at 1.63.

As for `C/C(=N\O)c1cccc(-n2nnc(-c3nc(-c4ccc(O)cc4)no3)c2N)c1`, the fold change (FC) in assay [1] came out at 1.98.

Consider `CN(C)c1cccc(-n2nnc(-c3nc(-c4cccs4)no3)c2N)c1`, for which the fold change (FC) in assay [1] came to 2.56.

Consider `C/C(=N\O)c1cccc(-n2nnc(-c3nc(-c4ccc(OC(C)C)cc4)no3)c2N)c1`, for which the fold change (FC) in assay [1] came out at 1.19.

As for `Nc1c(-c2nc(-c3cccs3)no2)nnn1-c1ccccc1CO`, the fold change (FC) in assay [1] was 2.23.

Take `c1ccc(-n2cc(-c3nc(-c4cccs4)no3)nn2)cc1`: the fold change (FC) in assay [1] was determined as 1.41.

Turning to `COc1cccc(-n2nnc(-c3nc(-c4cccs4)no3)c2N)c1`, the fold change (FC) in assay [1] amounted to 2.84.

Regarding `Nc1c(-c2nc(-c3cccs3)no2)nnn1-c1cccc(CO)c1`, in assay [1], the fold change (FC) is 1.67.

Regarding `COc1cccc(-n2nnc(-c3nc(-c4ccco4)no3)c2N)c1`, the fold change (FC) in assay [1] was found to be 2.19.

On to `COc1ccccc1-n1nnc(-c2nc(-c3cccs3)no2)c1N`, for which, in assay [1], the fold change (FC) is 2.02.

On to `Nc1c(-c2nnc(-c3cccs3)o2)nnn1-c1cccc(F)c1`, for which the fold change (FC) in assay [1] turned out to be 1.6.

On to `NC[C@H]1O[C@H](O[C@H]2[C@H](O)[C@@H](O[C@H]3O[C@H](CO)[C@@H](O)[C@H](N)[C@H]3O)[C@H](N)C[C@@H]2N)[C@H](N)C[C@@H]1O`, for which, in assay [5], the thermal shift (ΔTm) is 19 °C.

Consider `COc1ccc(-c2noc(-c3nnn(-c4cccc(/C(C)=N/O)c4)c3N)n2)cc1`, for which the fold change (FC) in assay [1] was 1.51.

Regarding `COc1cccc(-n2nnc(-c3nc(-c4ccccc4)no3)c2N)c1`, the fold change (FC) in assay [1] stood at 2.19.

With `COc1cccc(-n2cc(-c3nc(-c4cccs4)no3)nn2)c1`, the fold change (FC) in assay [1] was 2.2.

For the compound `CC(C)c1cccc(-n2nnc(-c3nnc(-c4cccs4)o3)c2N)c1`, the fold change (FC) in assay [1] is 1.72.

For `Nc1c(-c2nc(-c3cccs3)no2)nnn1-c1cccc(C(=O)c2ccccc2)c1`, the fold change (FC) in assay [1] is 1.82.

For the compound `C=CCOc1ccc(-c2noc(-c3nnn(-c4cccc(/C(C)=N/O)c4)c3N)n2)cc1`, the fold change (FC) in assay [1] turned out to be 2.96.

Turning to `COc1cccc(-n2nnc(-c3nnc(-c4cccs4)o3)c2N)c1`, the fold change (FC) in assay [1] stood at 2.68.

`CCOc1ccc(-c2noc(-c3nnn(-c4cccc(/C(C)=N/O)c4)c3N)n2)cc1`: the fold change (FC) in assay [1] came out at 3.14.

For the compound `C#CCOc1ccc(-n2nnc(-c3nc(-c4cccs4)no3)c2N)cc1`, the fold change (FC) in assay [1] came out at 1.47.

Turning to `Nc1c(-c2nc(-c3cccs3)no2)nnn1-c1cccc(-c2ccccc2)c1`, the fold change (FC) in assay [1] is 1.06.

For the compound `Cc1cccc(-n2nnc(-c3nc(-c4cccs4)no3)c2N)c1C`, in assay [1], the fold change (FC) amounted to 1.89.

Consider `C#CCOc1cccc(-n2nnc(-c3nc(-c4cccs4)no3)c2N)c1`, for which the fold change (FC) in assay [1] was determined as 1.61.

Regarding `Nc1c(-c2nc(-c3cccs3)no2)nnn1-c1ccc2ccccc2c1`, in assay [1], the fold change (FC) was determined as 1.39.

In general, IC50 refers to the point on the concentration scale where inhibition reaches its midpoint. Low readings indicate inhibition by little substance, high ones a need for much substance. As a reminder, the ΔTm is the shift of the melting midpoint relative to a reference.
